Test results taken from article PMC3127012 (European Journal of Nuclear Medicine and Molecular Imaging, 2011).

Assay: Biodistribution: uptake of 111In-labelled peptides in normal tissues
Type: in vivo, mice
Method in brief: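 Female athymic BALB/c mice with s.c. A431-CCK2R (2 × 10^6 cells, left flank) and mock-transfected A431 (right flank) tumours, ~0.1–0.2 g after ~10 days; n = 5/group. 111In-DOTA-peptide (11 GBq/μmol, >95% radiochemical purity) injected into the tail vein. Blood and organs were dissected at 1 and 4 h p.i., weighed, and gamma-counted; %ID/g, mean ± SD. Blocking group: 1,000-fold molar excess of unlabelled peptide, dissected at 4 h.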

Row | blood levels relative to the other peptides investigated (BALB/c nude mice, 111In-labelled peptide, 1 h p.i.) | tissue uptake (mouse, in vivo, iv, 370 kBq (0.03 nmol)) [%ID/g] | Molecule
1 | tenfold higher |  | DOTA-Gly-Ser-Cys-(Glu-Ala-Tyr-Gly-Trp-Nle-Asp-Phe-NH2)2 [MGD5]
2 |  | > 48 | CSCC[C@H](NC(=O)[C@H](Cc1c[nH]c2ccccc12)NC(=O)CNC(=O)[C@H](Cc1ccc(O)cc1)NC(=O)[C@H](C)NC(=O)[C@H](CCC(=O)O)NC(=O)[C@H](CCC(=O)O)NC(=O)[C@H](CCC(=O)O)NC(=O)[C@H](CCC(=O)O)NC(=O)[C@H](CCC(=O)O)NC(=O)[C@@H](CCC(=O)O)NC(=O)CN1CCN(CC(=O)O)CCN(CC(=O)O)CCN(CC(=O)O)CC1)C(=O)N[C@@H](CC(=O)O)C(=O)N[C@@H](Cc1ccccc1)C(N)=O [MG0]
